This passage reports CC50 and IC50 results from ChEMBL document CHEMBL1129341, “New neplanocin analogues. 6. Synthesis and potent antiviral activity of 6'-homoneplanocin A1” (J Med Chem, 1996).

The test system of experiment [1] is E6SM. Briefly: Cytotoxic activity against HSV-1(KOS) virus in E6SM Cells. The format is functional. As to conditions: Homo sapiens. Summed up: (§1)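 Antiviral screen in cell culture (HeLa, HEL, E6SM or Vero, per line). IC50 is the concentration that reduces virus-induced cytopathogenicity by 50%.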
Experiment [2] concerns E6SM. The experiment in a line: Cytotoxic activity against HSV-2 (G) virus in E6SM Cells. It counts as functional. As to conditions: Homo sapiens.
The test system of experiment [3] is E6SM. Briefly: Cytotoxic activity against TK-HSV-1 (B2006) virus in E6SM Cells. It counts as functional. Particulars: Homo sapiens.
The subject of experiment [4] is E6SM. Briefly: Cytotoxic activity against VSV virus in E6SM Cells. The format is functional. As to conditions: Homo sapiens. The method in brief:
as §1

Experiment [5] relates to E6SM. Briefly: Cytotoxic activity against vaccinia virus in E6SM Cells. It counts as functional. Particulars: Homo sapiens. The method in brief: as §1
For experiment [6], the system named is HEL. Briefly: Cytotoxic activity against HCMV (AD-169) virus in HEL Cells. The format is functional. Particulars: Homo sapiens.
Experiment [7] relates to HEL. Briefly: Cytotoxic activity against HCMV(Davis) virus in HEL Cells. As to conditions: Homo sapiens. It counts as functional.
Experiment [8] concerns HEL. Briefly: Cytotoxic activity against TK-VZV (YS/R) virus in HEL Cells. It counts as functional. Particulars: Homo sapiens.
The test system of experiment [9] is HEL. Briefly: Cytotoxic activity against VZV (OKA) virus in HEL Cells. It counts as functional. As to conditions: Homo sapiens. Summed up:
as §1

In experiment [10] the test system is HEL. The experiment in a line: Cytotoxic activity against VZV (YS) virus in HEL Cells. It counts as functional. Particulars: Homo sapiens.
Experiment [11] relates to HEL. The experiment in a line: Cytotoxic activity against cell growth in HEL Cells. The format is functional. As to conditions: Homo sapiens. The method in brief:
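HEL cell cultures. CC50 is the concentration that reduces cell growth by 50%.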

The subject of experiment [12] is HeLa. The experiment in a line: Cytotoxic activity against Coxsackie B4 virus in HeLa Cells. As to conditions: Homo sapiens. It counts as functional.
Experiment [13] relates to HeLa. Briefly: Cytotoxic activity against Polio-1 virus in HeLa Cells. It counts as functional. Particulars: Homo sapiens. Summed up: as §1
Experiment [14] has as its system HeLa. Briefly: Cytotoxic activity against VZV virus in HeLa Cells. The format is functional. As to conditions: Homo sapiens.
Experiment [15] deals with HeLa. Briefly: Cytotoxic activity against cell morphology in HeLa Cells. It counts as functional. Particulars: Homo sapiens. Summed up:
(§2)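 Host cells under the conditions of the antiviral assays (E6SM, HeLa or Vero, per line). Cytotoxic concentration is the one causing microscopic alteration of normal cell morphology in about 50% of cells.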

Experiment [16] concerns Vero. Briefly: Inhibitory activity against virus plaque formation (PV-3) in Vero cells. It counts as functional, cell-based. Particulars: Chlorocebus sabaeus. The method in brief: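 Poliovirus type 3 in Vero cells. IC50 is the concentration that reduces virus plaque formation by 50%.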
Experiment [17] deals with Vero. Briefly: Inhibitory activity against virus-induced cytopathogenicity (VSV)in Vero cells. It counts as functional, cell-based. As to conditions: Chlorocebus sabaeus. Summed up:
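Vesicular stomatitis virus in Vero cells. IC50 is the concentration that reduces virus-induced cytopathogenicity by 50%.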
Background: Cytopathic effects are the visible damage that an infection or toxin causes in cultured cells.

Experiment [18] concerns Vero. Briefly: Cytotoxic activity against Reo-1 virus in Vero Cells. It counts as functional. As to conditions: Chlorocebus sabaeus.
Experiment [19] concerns Vero. The experiment in a line: Cytotoxic activity against forest virus in Vero Cells. It counts as functional. Particulars: Chlorocebus sabaeus. Summed up: as §1
The test system of experiment [20] is Vero. The experiment in a line: Cytotoxic activity against Sindbis virus in Vero Cells. It counts as functional. Particulars: Chlorocebus sabaeus.
For experiment [21], the system named is Vero. The experiment in a line: Cytotoxic activity against Tacaribe virus in Vero Cells. The format is functional. Particulars: Chlorocebus sabaeus. Summed up:
as §1

In experiment [22] the test system is Vero. The experiment in a line: Cytotoxic activity towards viable cells in Vero cells. Particulars: Chlorocebus sabaeus. The format is functional. The method in brief: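 Vero cells. CC50 is the concentration that reduces the number of viable cells by 50%.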
For experiment [23], the system named is Vero. The experiment in a line: Cytotoxic activity against Junin virus in Vero Cells. As to conditions: Chlorocebus sabaeus. It counts as functional. Summed up: as §1
Experiment [24] concerns Vero. The experiment in a line: Cytotoxic activity against PV-3 virus in Vero Cells. As to conditions: Chlorocebus sabaeus. It counts as functional.
Experiment [25] relates to E6SM. Briefly: Cytotoxic activity against cell morphology in E6SM Cells. The format is functional. Particulars: Homo sapiens. The method in brief:
as §2

Experiment [26] deals with HEL. The experiment in a line: Cytotoxic activity against TK-VZV (07/1) virus in HEL Cells. As to conditions: Homo sapiens. It counts as functional.
For experiment [27], the system named is Vero. Briefly: Cytotoxic activity against cell morphology in Vero Cells. It counts as functional. As to conditions: Chlorocebus sabaeus. The method in brief:
as §2

Experiment [28] is described as follows: Inhibitory activity against S-adenosyl-L-homocysteine hydrolase from rabbit erythrocytes.

In brackets after ≈: the same amount, converted by molar mass.

A word on the CC50: it is the concentration that lowers cell viability or growth by half. A higher CC50 goes with lower toxicity to the cells. Usually IC50 stands for the concentration that inhibits the measured activity by half. Low readings indicate inhibition by little substance, high ones a need for much substance.

In the case of `Nc1ncnc2c1ncn2[C@@H]1C=C(CCO)[C@@H](O)[C@H]1O`, the CC50 in [1] was over 400 µg/mL; in experiment [2], over 400 µg/mL; in [3], over 400 µg/mL; in experiment [4], 1 µg/mL (≈ 3.61 µM); in [5], 0.1 µg/mL (≈ 0.361 µM); in experiment [6] it was 0.15 µg/mL (≈ 0.541 µM). Moreover, the CC50 in [7] is 0.5 µg/mL (≈ 1.8 µM); in [8], over 50 µg/mL; in experiment [9] it was over 50 µg/mL; in experiment [10], over 50 µg/mL; in [11] it was over 50 µg/mL; in experiment [12], over 200 µg/mL. The CC50 in experiment [13] was over 200 µg/mL; in experiment [14], 0.7 µg/mL (≈ 2.52 µM); in experiment [15], over 400 µg/mL; in [18], 70 µg/mL (≈ 252 µM); in [19] it was over 400 µg/mL; in experiment [20] it was over 400 µg/mL. Besides, the CC50 in experiment [21] is 20 µg/mL (≈ 72.1 µM); in experiment [22], over 500 µg/mL; in [23] it was 5 µg/mL (≈ 18 µM); in experiment [24] it was 2 µg/mL (≈ 7.21 µM); in [25], over 400 µg/mL; in [26], over 50 µg/mL. In addition, the CC50 in experiment [27] is over 400 µg/mL. Moreover, the IC50 was 0.35 µg/mL (≈ 1.26 µM) in experiment [16] and 1 µg/mL (≈ 3.61 µM) in experiment [17].
`Nc1nc(O)c2ncn([C@@H]3C=C(CCO)[C@@H](O)[C@H]3O)c2n1`: the IC50 in experiment [16] is over 25 µg/mL; in experiment [17], over 500 µg/mL. In addition, the cytotoxic concentration (CC50) in [22] is over 500 µg/mL.
On to `Nc1nccc2c1ncn2[C@@H]1C=C(CCO)[C@@H](O)[C@H]1O`, for which the IC50 in [16] is over 25 µg/mL; in experiment [17], 3.9 µg/mL (≈ 14.1 µM). This compound also displayed a CC50 in experiment [22] of over 500 µg/mL.
The like results for `Cc1cn([C@@H]2C=C(CCO)[C@@H](O)[C@H]2O)c(=O)[nH]c1=O` were, in that order, over 25 µg/mL, over 500 µg/mL and over 500 µg/mL.
The like results for `Nc1ccn([C@@H]2C=C(CCO)[C@@H](O)[C@H]2O)c(=O)n1` were, in that order, over 25 µg/mL, over 500 µg/mL and over 500 µg/mL.
Take `Nc1ncnc2c1ncn2[C@@H]1C=C(CO)[C@@H](O)[C@H]1O` [NEOPLANOCIN A]: the CC50 was over 70 µg/mL in experiment [1]; over 70 µg/mL in [2]; 40 µg/mL (≈ 152 µM) in experiment [3]; 7 µg/mL (≈ 26.6 µM) in experiment [4]; 0.7 µg/mL (≈ 2.66 µM) in experiment [5]; 0.3 µg/mL (≈ 1.14 µM) in experiment [6]. Besides, the CC50 in [7] is 0.4 µg/mL (≈ 1.52 µM); in experiment [8], 7 µg/mL (≈ 26.6 µM); in [9] it was 15 µg/mL (≈ 57 µM); in [10], 9 µg/mL (≈ 34.2 µM); in experiment [11], over 20 µg/mL; in experiment [12], over 40 µg/mL. In addition, the CC50 in [13] is over 40 µg/mL; in experiment [14] it was 2 µg/mL (≈ 7.6 µM); in experiment [15] it was over 40 µg/mL; in experiment [18], 4 µg/mL (≈ 15.2 µM); in experiment [19] it was over 10 µg/mL; in [20], over 10 µg/mL. The CC50 in experiment [21] was determined as 2 µg/mL (≈ 7.6 µM); in [22] it was 152 µg/mL (≈ 577 µM); in experiment [23], 0.5 µg/mL (≈ 1.9 µM); in experiment [24], 2 µg/mL (≈ 7.6 µM); in experiment [25], 70 µg/mL (≈ 266 µM); in experiment [26], 10 µg/mL (≈ 38 µM). In [27], this compound had a CC50 of over 10 µg/mL. Moreover, the figures for the 50% inhibitory concentration (IC50) in [16], in [17] and in [28] were 0.74 µg/mL (≈ 2.81 µM), 1 µg/mL (≈ 3.8 µM) and 0.004 µg/mL (≈ 0.0152 µM), respectively.
